Data reported in ChEMBL document CHEMBL4689842, “EUbOPEN Chemogenomics Library wave 1” (2021).
“And” between values parts separate entries of the source, which are not always exact repeats. Equal entries are not always repeated.

System: U2OS
Assay: Multiplex assay against U2OS
Type: toxicity, cell-based
Details: human, 10 µM, compound concentration 10 uM
Procedure, shortened: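 Cells stained live at seeding with Hoechst33342, BioTracker Green Microtubule Cytoskeleton Dye, MitoTracker Red and Annexin V Alexa Fluor 680 were imaged on a CQ1 microscope at 37°C and 5% CO2 after compound addition. Their classification by CellPathfinder machine-learning gating ran from Hoechst high-intensity objects versus normal cells, to healthy, pyknosed or fragmented nuclei among normal cells, to mitotic or apoptotic among pyknosed cells. Tubulin, mitochondrial-mass and membrane-permeability phenotypes are per cents of healthy-nucleus cells.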

SMILES | Population Apoptotic (%) (12 h, replicate 1) | Population Healthy Nuclei (%) (12 h, replicate 1) | Population Hoechst High Intensity Objects (%) (12 h, replicate 1) | Population Membrane Permeable-Phenotype (%) (12 h, replicate 1) | Population Mitochondria Different-Phenotype (%) (12 h, replicate 1) | Population Mitotic Cells (%) (12 h, replicate 1) | Population Normal (%) (12 h, replicate 1) | Population Tubulin-Different-Phenotype (%) (12 h, replicate 1) | Population Apoptotic (%) (12 h, replicate 2) | Population Fragmented Nuclei (%) (12 h, replicate 2) | Population Healthy Nuclei (%) (12 h, replicate 2) | Population Hoechst High Intensity Objects (%) (12 h, replicate 2) | Population Membrane Permeable-Phenotype (%) (12 h, replicate 2) | Population Mitotic Cells (%) (12 h, replicate 2) | Population Normal (%) (12 h, replicate 2) | Population Pyknosed Nuclei (%) (12 h, replicate 2) | Population Tubulin-Different-Phenotype (%) (12 h, replicate 2) | Population Apoptotic (%) (24 h, replicate 1) | Population Fragmented Nuclei (%) (24 h, replicate 1) | Population Hoechst High Intensity Objects (%) (24 h, replicate 1) | also measured
CNCc1ccccc1-c1csc([C@@H](C)Nc2nc(C)nc3cc(OC)c(OC)cc23)c1 [BAY-293] | 63% and 46% | 36% and 80% | 5% and 4% | 73% and 54% | 88% and 36% | 36% and 53% | 94% and 95% | 100% and 98% | 54% and 52% | 9% and 17% | 72% and 52% | 14% and 16% | 46% and 75% | 45% and 47% | 85% and 83% | 17% and 30% | 97% | 91% | 19% and 7% | 19% and 7% | Population Mitochondria Different-Phenotype (%) (12 h, replicate 2): 56% and 97%; Population Membrane Permeable-Phenotype (%) (24 h, replicate 1): 100% and 52%; Population Mitochondria Different-Phenotype (%) (24 h, replicate 1): 100% and 64%; Population Mitotic Cells (%) (24 h, replicate 1): 8%; Population Normal (%) (24 h, replicate 1): 80% and 92%; Population Pyknosed Nuclei (%) (24 h, replicate 1): 66% and 27%; Population Tubulin-Different-Phenotype (%) (24 h, replicate 1): 100% and 97%; Population Apoptotic (%) (24 h, replicate 2): 84% and 45%; Population Fragmented Nuclei (%) (24 h, replicate 2): 25% and 10%; Population Healthy Nuclei (%) (24 h, replicate 2): 30% and 60%; Population Hoechst High Intensity Objects (%) (24 h, replicate 2): 10% and 8%; Population Membrane Permeable-Phenotype (%) (24 h, replicate 2): 91% and 43%; Population Mitochondria Different-Phenotype (%) (24 h, replicate 2): 95% and 72%; Population Normal (%) (24 h, replicate 2): 89% and 91%; Population Pyknosed Nuclei (%) (24 h, replicate 2): 44% and 28%; Population Tubulin-Different-Phenotype (%) (24 h, replicate 2): 95% and 96%
Cc1cc(NC(=O)c2cccc(S(F)(F)(F)(F)F)c2)cc(-n2ccn3nc(-c4cccnc4)cc23)c1 [BAY-309] | 25% and 23% | 87% and 78% | 0% and 3% | 46% and 55% | 30% and 60% | 75% and 76% | 99% and 96% | 67% | 37% and 56% | 8% and 9% | 82% and 67% | 9% and 5% | 53% and 49% | 62% and 43% | 90% and 94% | 9% and 22% | 61% and 100% | 50% and 61% | 8% and 6% | 5% and 3% | Population Fragmented Nuclei (%) (12 h, replicate 1): 4%; Population Pyknosed Nuclei (%) (12 h, replicate 1): 7% and 16%; Total Cell Count (12 h, replicate 1): 108 and 233; Total Cell Count (12 h, replicate 2): 185; Population Healthy Nuclei (%) (24 h, replicate 1): 85% and 70%; Population Membrane Permeable-Phenotype (%) (24 h, replicate 1): 42% and 56%; Population Mitotic Cells (%) (24 h, replicate 1): 50% and 38%; Population Normal (%) (24 h, replicate 1): 95% and 96%; Population Tubulin-Different-Phenotype (%) (24 h, replicate 1): 53%; Total Cell Count (24 h, replicate 1): 140 and 230; Population Apoptotic (%) (24 h, replicate 2): 95% and 37%; Population Fragmented Nuclei (%) (24 h, replicate 2): 15% and 7%; Population Healthy Nuclei (%) (24 h, replicate 2): 60% and 84%; Population Hoechst High Intensity Objects (%) (24 h, replicate 2): 9% and 6%; Population Membrane Permeable-Phenotype (%) (24 h, replicate 2): 74% and 40%; Population Mitochondria Different-Phenotype (%) (24 h, replicate 2): 83% and 30%; Population Normal (%) (24 h, replicate 2): 90% and 93%; Population Tubulin-Different-Phenotype (%) (24 h, replicate 2): 100% and 40%; Total Cell Count (24 h, replicate 2): 108 and 215
